What was measured:
[1] = biological target: T1, C-C chemokine receptor type 1 (Homo sapiens, UniProt P32246); experiment: Antagonist activity at recombinant CCR1 (unknown origin) expressed in non-adherent cells co-expressing Galpha16 assessed as inhibition of MIP-1 alpha-induced calcium flux by Fluo-4 NW or Calcium 4 dye based FLIPR TETRA assay; format: functional, cell-based
T1 sequence (P32246 whole entry): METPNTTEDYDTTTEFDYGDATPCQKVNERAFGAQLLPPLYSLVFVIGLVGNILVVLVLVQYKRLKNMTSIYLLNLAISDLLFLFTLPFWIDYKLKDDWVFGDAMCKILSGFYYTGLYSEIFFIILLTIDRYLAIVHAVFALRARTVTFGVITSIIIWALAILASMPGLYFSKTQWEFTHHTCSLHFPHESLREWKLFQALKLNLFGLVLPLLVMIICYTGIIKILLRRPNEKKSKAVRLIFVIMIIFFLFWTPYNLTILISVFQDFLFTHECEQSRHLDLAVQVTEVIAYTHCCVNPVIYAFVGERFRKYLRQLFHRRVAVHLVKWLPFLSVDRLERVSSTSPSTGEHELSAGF
Outline: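 The cells stably co-express CCR1 and Gα16 and were loaded with dye for 1 h at room temperature with probenecid (Method A: Fluo-4 NW; Method B: Calcium 4), then plated at 20,000 cells/well. Compounds were tested at 10 doses from a 3,000 nM top (A 3-fold steps, B 4-fold), in 1% DMSO and HBSS/20 mM HEPES pH 7.4. Preincubation was 1 h at room temperature in the dark (A) or 30 min at 37°C then 30 min at room temperature (B). MIP-1α was added at EC80 and the calcium flux recorded.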

[2] = Aqueous solubility of the compound; format: physicochemical; conditions: water

IC50 [1] | solubility [2] | SMILES
> 3000 nM |  | O=C(NCc1cccc(C(F)(F)F)c1)c1cnn(-c2ccc(Cl)cc2)c1C(F)(F)F
10 nM |  | CCC[C@H](NC(=O)c1cnn(-c2ccc(Cl)cc2)c1C)c1cccc(C(F)(F)F)c1F
> 3000 nM |  | Cn1cc(C(=O)NCc2cccc(C(F)(F)F)c2)nc1-c1ccc(Cl)cc1
1900 nM |  | Cc1cc(-c2ccc(Cl)cc2)sc1C(=O)NCc1cccc(C(F)(F)F)c1
> 3000 nM |  | Cc1c(C(=O)NCc2cccc(C(F)(F)F)c2)cnn1-c1ccccc1Cl
> 3000 nM |  | Cc1c(C(=O)NCc2ccccn2)cnn1-c1ccc(Cl)cc1
> 3000 nM |  | Nc1c(C(=O)NCc2cccc(C(F)(F)F)c2)cnn1-c1ccc(Cl)cc1
2100 nM |  | Cc1c(C(=O)NCc2cccc(S(C)(=O)=O)c2)cnn1-c1ccc(Cl)cc1
2 nM |  | COc1cc(N2CCN(C(=O)Cn3nc(-c4ncc[nH]4)c4cccnc43)CC2)ccc1Cl [CCX354]
> 3000 nM |  | Cc1c(C(=O)NCc2cccnc2)cnn1-c1ccc(Cl)cc1
1700 nM |  | Cc1c(C(=O)NCc2ccc(S(C)(=O)=O)cc2)cnn1-c1ccc(Cl)cc1
2400 nM |  | Cc1c(C(=O)NCc2cccc(C(F)(F)F)c2)nnn1-c1ccc(Cl)cc1
> 3000 nM |  | Cc1c(C(=O)NCc2cccc(N)c2)cnn1-c1ccc(Cl)cc1
790 nM |  | Cc1c(C(=O)NCc2cccc(C(F)(F)F)c2)cnn1-c1ccc(F)cc1
13 nM |  | CC[C@H](NC(=O)c1cnn(-c2ccc(Cl)cc2)c1C)c1cccc(C(F)(F)F)c1F
> 3000 nM |  | Cc1c(C(=O)NCc2cccc(C(F)(F)F)c2)cnn1-c1ccccc1
> 3000 nM |  | Cc1c(C(=O)NCc2cccc(O)c2)cnn1-c1ccc(Cl)cc1
> 3000 nM |  | Cc1c(C(=O)NCc2ccncc2)cnn1-c1ccc(Cl)cc1
> 3000 nM |  | Cc1nc(C(=O)NCc2cccc(C(F)(F)F)c2)nn1-c1ccc(Cl)cc1
350 nM |  | Cc1cc(C(=O)NCc2cccc(C(F)(F)F)c2)c(C)n1-c1ccc(Cl)cc1
47 nM |  | CCCC(NC(=O)c1cnn(-c2ccc(Cl)cc2)c1C)c1ccc(S(C)(=O)=O)nc1 (stereo not drawn)
> 3000 nM |  | Cc1nn(-c2ccc(Cl)c(Cl)c2)c(C)c1C(=O)NCc1cccc(C(F)(F)F)c1
> 3000 nM |  | Cc1c(C(=O)NCc2cccc(C(N)=O)c2)cnn1-c1ccc(Cl)cc1

The remaining lines, values behind:

SMILES | IC50 [1] | solubility [2]
Cc1nc(-c2ccc(Cl)cc2)sc1C(=O)NCc1cccc(C(F)(F)F)c1 | > 3000 nM | 
Cc1c(C(=O)NCc2ccccc2S(C)(=O)=O)cnn1-c1ccc(Cl)cc1 | > 3000 nM | 
CC(C)(O)c1ccc2c(c1)/C(=C\CCN1CC[C@](O)(c3ccc(Cl)cc3)C(C)(C)C1)c1cccnc1CO2 | 0.8 nM | 
O=C(NCc1cccc(C(F)(F)F)c1)c1cnn(-c2ccc(Cl)cc2)c1CO | 1200 nM | 
Cc1c(C(=O)N[C@@H](C)c2cccc(C(F)(F)F)c2F)cnn1-c1ccc(Cl)cc1 | 28 nM | 
Cc1c(C(=O)NCc2cccc(C(F)(F)F)c2)cnn1-c1ccc(Cl)cc1 | 600 nM | 
Cc1c(C(=O)NCc2cccc(C(F)(F)F)c2)cnn1-c1cccc(C(F)(F)F)c1 | > 3000 nM | 
CN(C)c1c(C(=O)NCc2cccc(C(F)(F)F)c2)cnn1-c1ccc(Cl)cc1 | > 3000 nM | 
Cc1cccc(-n2ncc(C(=O)NCc3cccc(C(F)(F)F)c3)c2C)c1 | > 3000 nM | 
Cn1c(C(=O)NCc2cccc(C(F)(F)F)c2)cnc1-c1ccc(Cl)cc1 | > 3000 nM | 
Cc1c(C(=O)NCc2cccc(C(F)(F)F)c2)cnn1-c1cccc(Cl)c1 | > 3000 nM | 
CC(C)[C@@H](NC(=O)NCC(C)(C)O)C(=O)N1CC[C@](O)(c2ccc(Cl)cc2)C(C)(C)C1 [BMS-817399] | 3 nM | 
COCc1c(C(=O)NCc2cccc(C(F)(F)F)c2)cnn1-c1ccc(Cl)cc1 | > 3000 nM | 
Cc1c(C(=O)NCc2cccc(C(F)(F)F)c2)cnn1-c1ccc(Cl)c(Cl)c1 | 500 nM | < 1 µg/mL
Cc1c(C(=O)NCc2cccc(C(F)(F)F)c2)cnn1Cc1ccccc1 | > 3000 nM | 
Cc1c(C(=O)NCc2cccc(C(F)(F)F)c2)cnn1-c1ccc([N+](=O)[O-])cc1 | 960 nM | 
O=C(NCc1cccc(C(F)(F)F)c1)c1cnn(-c2ccc(Cl)c(Cl)c2)c1 | > 3000 nM | 
Cc1c(C(=O)NCc2ccc(S(C)(=O)=O)nc2)cnn1-c1ccc(Cl)c(Cl)c1 | > 3000 nM | 
CNS(=O)(=O)c1ccc(CNC(=O)c2cnn(-c3ccc(Cl)cc3)c2C)cc1 | 420 nM | 

From ChEMBL document CHEMBL4371017, “Discovery and optimization of pyrazole amides as antagonists of CCR1” (Bioorg Med Chem Lett, 2019)
